Experimental data of several laboratories.
Each line is one published result; the experiments were not run side by side.
Target: Protein kinase C iota type (PRKCI, Homo sapiens, UniProt P41743)
Sequence (P41743 1-596, as in one of the studies): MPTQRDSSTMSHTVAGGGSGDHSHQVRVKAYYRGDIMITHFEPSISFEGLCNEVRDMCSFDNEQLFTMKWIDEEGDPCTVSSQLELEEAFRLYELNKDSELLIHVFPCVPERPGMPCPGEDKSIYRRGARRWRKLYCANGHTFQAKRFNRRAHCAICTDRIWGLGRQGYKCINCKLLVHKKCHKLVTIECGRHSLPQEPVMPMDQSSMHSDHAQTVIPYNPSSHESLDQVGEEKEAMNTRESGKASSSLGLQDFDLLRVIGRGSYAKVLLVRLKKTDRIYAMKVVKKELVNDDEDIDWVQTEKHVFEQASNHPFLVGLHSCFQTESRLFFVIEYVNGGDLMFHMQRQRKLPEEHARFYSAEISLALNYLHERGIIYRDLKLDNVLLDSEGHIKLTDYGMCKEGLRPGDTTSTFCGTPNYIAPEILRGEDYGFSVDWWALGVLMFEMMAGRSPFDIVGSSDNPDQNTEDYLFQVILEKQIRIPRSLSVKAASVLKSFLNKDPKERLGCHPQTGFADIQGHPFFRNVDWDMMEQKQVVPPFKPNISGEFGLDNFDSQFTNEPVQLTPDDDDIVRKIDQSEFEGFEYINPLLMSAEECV

| SMILES | read-out | mode | technique | concentration | quantity | result |
| --- | --- | --- | --- | --- | --- | --- |
| N#CCCc1ccc2c(c1)-c1[nH]c3ccc([N+](=O)[O-])cc3c1CC(=O)N2 | cell-free assay | – | – | 0.5 µM | remaining signal | 65.3% |
| CN(C)C1CCN(CC#Cc2nn(C3CCCC3)c3nc(NCc4ccccc4)ncc23)C1 (stereo not drawn) | enzyme activity | inhibitor | FRET | 10 µM | inhibition | 6% |
| COc1cc2ncnc(Nc3ccc(Oc4ccccc4)cc3C)c2cc1OC | enzyme activity | inhibitor | – | 1 µM | inhibition | 3% |
| COc1cc(-c2cc(-c3ccc(N4CCNCC4)cc3)cnc2C)cc(OC)c1OC | enzyme activity | inhibitor | – | 1 µM | inhibition | 18% |
| COc1cccc(CNC(=O)c2nc3scc(COCc4ccc(C(=O)O)cc4)c3c(=O)[nH]2)c1 | cell-free assay | – | competition with immobilised ligand | 1 µM | remaining binding | 100% |
| CC(C)(O)[C@H]1CC[C@H](Nc2ccc3ncc(-c4cccc(C(F)(F)F)c4)n3n2)CC1 | enzyme activity | inhibitor | – | 1 µM | remaining activity | 128% |
| CCN(CC)CCNC(=O)c1c(C)[nH]c(/C=C2\C(=O)Nc3ccc(F)cc32)c1C | enzyme activity | inhibitor | – | 0.3 µM | inhibition | 3% |
| Nc1ncnc2occ(-c3ccc(NC(=O)Nc4cc(C(F)(F)F)ccc4F)cc3)c12 | cell-free assay | – | – | 20 µM | remaining signal | 6.8% |
| Cn1nc(C(=O)NCc2ccc(C(=O)O)cc2)cc1-c1ccc2[nH]ccc2c1 | cell-free assay | – | competition with immobilised ligand | 0.1 µM | remaining binding | 80% |
| O=C(Nc1cnn(-c2csc(C(=O)NC3COC3)c2)c1)Nc1ccccc1Cl | enzyme activity | inhibitor | – | 5 µM | remaining activity | 95.5% |
| COc1ccc2cc(OCC3(C(=O)O)CN(C(=O)c4ccc(F)cc4)C3)ccc2c1 | cell-free assay | – | competition with immobilised ligand | 1 µM | remaining binding | 100% |
| Cc1ccc(-n2nc(C(C)(C)C)cc2NC(=O)Nc2ccc(OCCN3CCOCC3)c3ccccc23)cc1 | enzyme activity | inhibitor | – | 10 µM | inhibition | 3% |
| CNCc1ccc(-c2cc(-c3nc(-c4ccc(S(=O)(=O)C(C)C)cc4)cnc3N)on2)cc1 | enzyme activity | inhibitor | – | 0.4 µM | inhibition | 0% |
| O=C(NC[C@@H]1[C@H]2CN(C(=O)OCc3cc(C(F)(F)F)cc(C(F)(F)F)c3)C[C@@H]12)c1ccc2[nH]nnc2c1 | cell-free assay | – | competition with immobilised ligand | 1 µM | remaining binding | 98% |
| c1ccc(CNc2nc(N3CCOc4ccccc43)nc3c2CCCC3)cc1 | target engagement in cells | inhibitor | chemoproteomics | 20 mM | inhibition | -0.4% |
| N[C@@H]1CCN(c2nccc(-c3cnn4ncccc34)n2)C1 | binding | – | – | 1 µM | remaining binding | 33% |
| Cc1ccc(C(=O)NCc2ccsc2)cc1C#Cc1cn(C(C)C)c2ncnc(N)c12 | enzyme activity | inhibitor | – | 1 µM | activity vs control | 96% |
| COc1cc(-c2cn(C3CCc4c(F)cccc4N(CC(F)(F)F)C3=O)nn2)ccc1-n1cnc(C)c1 (stereo not drawn) | cell-free assay | – | competition with immobilised ligand | 1 µM | remaining binding | 100% |
